# The source made the active and inactive calls. No cut-off for these calls is given here.
# Target: T1, Retinoic acid receptor RXR-alpha (Homo sapiens) (UniProt P19793)
# T1 sequence (whole entry): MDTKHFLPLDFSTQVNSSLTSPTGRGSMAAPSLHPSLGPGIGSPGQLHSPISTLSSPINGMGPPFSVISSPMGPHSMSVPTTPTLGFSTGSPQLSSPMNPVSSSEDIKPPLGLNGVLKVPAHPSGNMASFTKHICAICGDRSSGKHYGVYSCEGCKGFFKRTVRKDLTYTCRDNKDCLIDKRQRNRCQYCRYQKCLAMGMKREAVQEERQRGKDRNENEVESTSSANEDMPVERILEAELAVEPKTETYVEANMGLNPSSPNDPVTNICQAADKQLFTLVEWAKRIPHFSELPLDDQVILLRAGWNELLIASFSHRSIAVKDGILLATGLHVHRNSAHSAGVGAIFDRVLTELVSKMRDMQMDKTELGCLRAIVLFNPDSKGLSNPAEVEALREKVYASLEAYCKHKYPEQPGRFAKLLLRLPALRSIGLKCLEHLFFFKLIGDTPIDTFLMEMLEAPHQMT
# Test: Agonist activity at full length human RxRalpha heterodimer response element DR5 expressed in HEK293T cells co-expressing firefly luciferase assessed as firefly luciferase activity up to 100 uM incubated for 12 to 14 hrs by hybrid reporter gene assay
# Format: cell-based
# Details: filed as agonist, dose microM <=100, time 12-14 hrs
# Procedure, shortened: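 Full-length receptor assay in HEK293T cells transiently cotransfected with pFR-Luc-DR5 reporter, human Nurr1 (pcDNA3.1-hNurr1-NE), human RXR (pSG5-hRXR) and SV40-renilla. Five hours post-transfection, compound was added in Opti-MEM with 0.1% DMSO for 12−14 h, then a dual-luciferase read-out. Firefly/renilla ×1000 gave RLU, expressed as fold over DMSO control. Duplicates, ≥3 independent experiments.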
row,Compound,Activity
1,Cc1cc(N)c2cccc(Cl)c2n1,Active

# Target: T2, Nuclear receptor subfamily 4 group A member 2 (Homo sapiens, UniProt P43354)
# T2 sequence (P43354 whole entry, the tested form may be a part): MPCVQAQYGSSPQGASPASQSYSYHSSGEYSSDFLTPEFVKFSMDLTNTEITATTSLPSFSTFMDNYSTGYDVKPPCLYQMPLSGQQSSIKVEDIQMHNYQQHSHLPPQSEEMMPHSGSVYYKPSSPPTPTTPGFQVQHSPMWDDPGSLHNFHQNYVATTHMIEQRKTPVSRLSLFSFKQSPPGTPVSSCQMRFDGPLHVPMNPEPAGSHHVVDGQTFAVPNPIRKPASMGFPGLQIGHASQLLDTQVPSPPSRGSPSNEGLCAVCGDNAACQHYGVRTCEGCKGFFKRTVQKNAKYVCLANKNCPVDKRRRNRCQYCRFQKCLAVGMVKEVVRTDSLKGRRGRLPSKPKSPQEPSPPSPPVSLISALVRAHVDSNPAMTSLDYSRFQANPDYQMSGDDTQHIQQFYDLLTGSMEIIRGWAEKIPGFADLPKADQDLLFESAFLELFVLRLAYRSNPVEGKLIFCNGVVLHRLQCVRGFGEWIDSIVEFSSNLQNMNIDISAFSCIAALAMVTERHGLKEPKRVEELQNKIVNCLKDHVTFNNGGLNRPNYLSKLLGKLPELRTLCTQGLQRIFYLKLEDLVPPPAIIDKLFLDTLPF
# Test: Inverse agonist activity at Gal4-fused human Nurr1 LBD expressed in HEK293T cells co-expressing firefly luciferase assessed as luciferase activity incubated for 12 to 14 hrs by hybrid reporter gene assay
# Format: cell-based
# Details: not given
# Procedure, shortened: (§1)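 HEK293T cells, seeded 3 × 10⁴/well the day before, were transiently transfected with a Gal4–human Nurr1 LBD hybrid receptor, a Gal4-responsive firefly luciferase reporter (pFR-Luc) and SV40-renilla luciferase. Five hours later cells received compound in Opti-MEM with 0.1% DMSO for 12−14 h, then a dual-luciferase read-out. Firefly/renilla ×1000 gave RLU; fold activation was taken vs DMSO. Duplicates, ≥3 independent runs; EC50/IC50 are mean SD.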
row,Compound,IC50 [µM]
1,O=C(O)CCCNc1ccnc2cc(Cl)ccc12,132
2,Clc1ccc2cccnc2c1,89

# Target: T2, Nuclear receptor subfamily 4 group A member 2
# Test: Agonist activity at Gal4-fused human Nurr1 LBD expressed in HEK293T cells co-expressing firefly luciferase assessed as luciferase activity at 200 uM incubated for 12 to 14 hrs by hybrid reporter gene assay
# Format: cell-based
# Details: time 12-14 hrs
# Procedure, shortened: as §1
row,Compound,Activity
1,Nc1cncc2c(Cl)cccc12,inactive

# Target: T2, Nuclear receptor subfamily 4 group A member 2
# Test: Agonist activity at Gal4-fused human Nurr1 LBD expressed in HEK293T cells co-expressing firefly luciferase assessed as luciferase activity at 10 uM incubated for 12 to 14 hrs by hybrid reporter gene assay
# Format: cell-based
# Details: time 12-14 hrs
# Procedure, shortened: as §1
row,Compound,Activity
1,CC(CCCN(C)C)Nc1cccc2c(Cl)cccc12 (stereo not drawn),inactive
2,Clc1ccc2c(NCc3ccccc3)ccnc2c1,inactive
3,O=C(OCC(O)CO)c1ccccc1Nc1ccnc2cc(Cl)ccc12 (stereo not drawn),inactive

# Target: T2, Nuclear receptor subfamily 4 group A member 2
# Test: Agonist activity at Gal4-fused human Nurr1 LBD expressed in HEK293T cells co-expressing firefly luciferase assessed as luciferase activity incubated for 12 to 14 hrs by hybrid reporter gene assay
# Format: cell-based
# Details: not given
row,Compound,EC50 [µM]
1,Nc1ccnc2cc(Cl)ccc12,259
2,Nc1ccnc2c(Cl)cccc12,49
3,CCCCNc1cc(C)nc2c(Cl)cccc12,12
4,Nc1ccnc2ccc(Cl)cc12,117

# Other lines, results leading:
row,EC50 [µM],Compound
1,17,Cc1cc(NC(C)C(C)C)c2cccc(Cl)c2n1 (stereo not drawn)
2,19,Nc1cc(Cl)cc2ncccc12
3,31,Cc1cc(NC(C)C)c2cccc(Cl)c2n1
4,116,CCN(CC)Cc1cccc(Nc2ccnc3cc(Cl)ccc23)c1
5,33,Cc1cc(N)c2ccc(Cl)cc2n1

# Target: T2, Nuclear receptor subfamily 4 group A member 2
# Test: Agonist activity at Gal4-fused human Nurr1 LBD expressed in HEK293T cells co-expressing firefly luciferase assessed as luciferase activity at 300 uM incubated for 12 to 14 hrs by hybrid reporter gene assay
# Format: cell-based
# Details: time 12-14 hrs
# Procedure, shortened: as §1
row,Compound,Activity
1,Clc1ccc2c(Cl)ccnc2c1,inactive
2,Nc1ccnc2c(F)cccc12,inactive
3,Nc1ccnc2c(C(F)(F)F)cccc12,inactive

# Results, then the molecule that gave them:
row,Activity,Compound
1,inactive,Nc1ccnc2ccccc12
2,inactive,Nc1cnc2cc(Cl)ccc2c1

# Target: T2, Nuclear receptor subfamily 4 group A member 2
# Test: Agonist activity at Gal4-fused human Nurr1 LBD expressed in HEK293T cells co-expressing firefly luciferase assessed as luciferase activity at 30 uM incubated for 12 to 14 hrs by hybrid reporter gene assay
# Format: cell-based
# Details: time 12-14 hrs
# Procedure, shortened: as §1
row,Compound,Activity
1,Oc1ccc(Nc2ccnc3cc(Cl)ccc23)cc1,inactive
2,CC1CCC(Nc2ccnc3cc(Cl)ccc23)CC1 (stereo not drawn),inactive

# Target: T2, Nuclear receptor subfamily 4 group A member 2
# Test: Agonist activity at Gal4-fused human Nurr1 LBD expressed in HEK293T cells co-expressing firefly luciferase assessed as luciferase activity at 100 uM incubated for 12 to 14 hrs by hybrid reporter gene assay
# Format: cell-based
# Details: time 12-14 hrs
# Procedure, shortened: as §1
row,Compound,Activity
1,CCN(CC)Cc1cc(Nc2cc(C)nc3c(Cl)cccc23)ccc1O,inactive
2,Nc1ccc2ccc(Cl)cc2n1,inactive
3,CCN(CC)CCCC(C)Nc1cc(C)nc2c(Cl)cccc12 (stereo not drawn),inactive
4,Nc1c(Cl)ccc2ncccc12,inactive
5,Nc1ccc(Cl)c2ncccc12,inactive
